According to ChEMBL document CHEMBL1153905, “Functionalized 3-benzylidene-indolin-2-ones: inducers of NAD(P)H-quinone oxidoreductase 1 (NQO1) with antiproliferative activity” (Bioorg Med Chem, 2009):
Blank lines part the entries; values can stand above or below the compound they belong to.

How the values were obtained:
[1] = Cytotoxicity against mouse Hepa-1c1c7 cells after 48 hrs by MTT assay; format: cell-based; settings: hepa-1c1c7, 48 h
In short: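 Murine hepatoma cells in α-MEM with 10% heat- and charcoal-treated fetal calf serum, passages 6–17; MTT read-out as for the cancer lines but with 48 h compound exposure. Highest concentration tested 25 µM. IC50 from survival-versus-concentration curve; mean and SD, n = 3.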

[2] = target: NAD(P)H dehydrogenase [quinone] 1 (Mus musculus) (UniProt Q64669); assay: Induction of NQO1 activity in mouse Hepa-1c1c7 cells assessed as induction ratio at 5 uM after 48 hrs by MTT assay relative to control; format: cell-based
Sequence of NAD(P)H dehydrogenase [quinone] 1 (Mus musculus) (Q64669 whole entry): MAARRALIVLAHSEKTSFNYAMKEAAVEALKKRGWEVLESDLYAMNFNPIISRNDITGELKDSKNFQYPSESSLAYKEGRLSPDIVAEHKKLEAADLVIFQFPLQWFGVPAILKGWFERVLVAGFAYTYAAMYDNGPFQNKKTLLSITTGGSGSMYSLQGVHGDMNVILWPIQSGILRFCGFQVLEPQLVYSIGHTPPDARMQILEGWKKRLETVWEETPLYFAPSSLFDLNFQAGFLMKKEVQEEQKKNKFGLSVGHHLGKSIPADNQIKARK
In short: (§1)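 Hepa1c1c7 cells, 10,000 per well, 24 h, were then treated 48 h (DMSO ≤0.5%). Digitonin/EDTA lysates were assayed for menadione-dependent MTT-formazan formation using a G6P/G6PDH NADPH-generating mix with FAD at pH 7.4. The reaction ran 5 min, was stopped with dicoumarol, and read at A590. Degree of induction = (A test − blank)/(A control − blank). Ratios were read off the induction–concentration plot at the EROD test concentration.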

CYP1A1 [3] = target: T1, CYP1A1 (Mus musculus, UniProt P00184); assay: Induction of CYP1A1 activity in mouse Hepa-1c1c7 cells assessed as induction ratio at 5 uM after 48 hrs by EROD assay relative to control; format: ADME, cell-based
T1 sequence (P00184 whole entry): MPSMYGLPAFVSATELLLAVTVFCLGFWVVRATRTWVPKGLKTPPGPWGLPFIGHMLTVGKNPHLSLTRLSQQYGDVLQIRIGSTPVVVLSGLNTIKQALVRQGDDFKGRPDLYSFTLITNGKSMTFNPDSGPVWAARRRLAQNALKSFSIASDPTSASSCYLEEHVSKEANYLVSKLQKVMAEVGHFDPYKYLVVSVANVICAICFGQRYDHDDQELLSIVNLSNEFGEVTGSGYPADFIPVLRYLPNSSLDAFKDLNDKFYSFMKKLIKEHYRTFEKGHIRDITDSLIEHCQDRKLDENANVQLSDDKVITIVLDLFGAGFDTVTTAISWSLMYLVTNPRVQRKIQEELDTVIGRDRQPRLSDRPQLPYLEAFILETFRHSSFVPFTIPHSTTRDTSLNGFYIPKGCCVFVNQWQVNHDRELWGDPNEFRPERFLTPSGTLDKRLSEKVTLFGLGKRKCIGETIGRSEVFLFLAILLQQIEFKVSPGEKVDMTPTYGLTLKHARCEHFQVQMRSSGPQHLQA
In short: (§2)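 Hepa1c1c7 cells were seeded at 10,000 per well and grown 24 h. They were then exposed 48 h to compound (final DMSO 0.5% v/v) at about 4 × the NQO1 CD. After a PBS wash, cells got 5 µM 7-ethoxyresorufin plus 2 mM salicylamide in medium, 37 °C, 40 min. Resorufin was read at ex 530/em 590 nm, corrected for compound fluorescence. Ratio = (F treated − blank)/(F DMSO control − blank); mean ± SD, n = 3.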

[4] = target: NAD(P)H dehydrogenase [quinone] 1 (Mus musculus) (UniProt Q64669); assay: Induction of NQO1 activity in mouse Hepa-1c1c7 cells assessed as induction ratio at 1 uM after 48 hrs by MTT assay relative to control; format: cell-based; in short: as §1
CYP1A1 [5] = target: T1, CYP1A1; assay: Induction of CYP1A1 activity in mouse Hepa-1c1c7 cells assessed as induction ratio at 1 uM after 48 hrs by EROD assay relative to control; format: ADME, cell-based
In short: (§3)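 About 10,000 Hepa1c1c7 cells/well cultured 24 h, then compound (0.5% DMSO final) for 48 h, at roughly 4 × the concentration doubling NQO1 activity. After PBS wash, cells given 5 µM 7-ethoxyresorufin plus 2 mM salicylamide, 37 °C, 40 min; resorufin fluorescence ex 530/em 590 nm, corrected for compound fluorescence. Ratio = (treated − blank)/(DMSO control − blank); mean ± SD, n = 3.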

CYP1A1 [6] = target: T1, CYP1A1; assay: Induction of CYP1A1 activity in mouse Hepa-1c1c7 cells assessed as induction ratio at 2.5 uM after 48 hrs by EROD assay relative to control; format: ADME, cell-based; in short: as §2
[7] = target: NAD(P)H dehydrogenase [quinone] 1 (Mus musculus) (UniProt Q64669); assay: Induction of NQO1 activity in mouse Hepa-1c1c7 cells assessed as induction ratio at 2.5 uM after 48 hrs by MTT assay relative to control; format: cell-based; in short: as §1
CYP1A1 [8] = target: T1, CYP1A1; assay: Induction of CYP1A1 activity in mouse Hepa-1c1c7 cells assessed as induction ratio at 20 uM after 48 hrs by EROD assay relative to control; format: ADME, cell-based; in short: as §2
[9] = target: NAD(P)H dehydrogenase [quinone] 1 (Mus musculus) (UniProt Q64669); assay: Induction of NQO1 activity in mouse Hepa-1c1c7 cells assessed as induction ratio at 20 uM after 48 hrs by MTT assay relative to control; format: cell-based; in short: as §1
CYP1A1 [10] = target: T1, CYP1A1; assay: Induction of CYP1A1 activity in mouse Hepa-1c1c7 cells assessed as induction ratio at 7.5 uM after 48 hrs by EROD assay relative to control; format: ADME, cell-based; in short: as §2
[11] = target: NAD(P)H dehydrogenase [quinone] 1 (Mus musculus) (UniProt Q64669); assay: Induction of NQO1 activity in mouse Hepa-1c1c7 cells assessed as induction ratio at 7.5 uM after 48 hrs by MTT assay relative to control; format: cell-based; in short: as §1
CYP1A1 [12] = target: T1, CYP1A1; assay: Induction of CYP1A1 activity in mouse Hepa-1c1c7 cells assessed as induction ratio at 0.5 uM after 48 hrs by EROD assay relative to control; format: ADME, cell-based; in short: as §3
[13] = target: NAD(P)H dehydrogenase [quinone] 1 (Mus musculus) (UniProt Q64669); assay: Induction of NQO1 activity in mouse Hepa-1c1c7 cells assessed as induction ratio at 0.5 uM after 48 hrs by MTT assay relative to control; format: cell-based; in short: as §1

SMILES: COc1cccc(/C=C2\Nc3ccccc3C2=O)c1
IC50 [1]: 21.2 µM
Ratio [2]: 3.88
fold induction at 48 h, 5 µM (CYP1A1 [3]): 1.13

SMILES: Cc1ccc(CC2C(=O)Nc3ccccc32)cc1 (stereo not given)
IC50 [1]: > 25 µM

SMILES: O=C1Nc2ccccc2/C1=C\c1ccc(Cl)cc1
fold induction at 48 h, 2.5 µM (CYP1A1 [6]): 1.06
IC50 [1]: 6.7 µM
Ratio [7]: 3.67

SMILES: N#Cc1ccc(/C=C2/C(=O)Nc3ccccc32)cc1
IC50 [1]: > 25 µM

SMILES: O=C1Nc2ccccc2/C1=C\c1ccccc1C(F)(F)F
fold induction at 48 h, 20 µM (CYP1A1 [8]): 1.2
IC50 [1]: > 25 µM
Ratio [9]: 2.96

SMILES: O=C1Nc2ccccc2/C1=C\c1ccncc1
fold induction at 48 h, 20 µM (CYP1A1 [8]): 1.01
IC50 [1]: > 25 µM
Ratio [9]: 2.08

SMILES: CCc1ccc(/C=C2/C(=O)Nc3ccccc32)cc1
fold induction at 48 h, 7.5 µM (CYP1A1 [10]): 1.08
IC50 [1]: > 25 µM
Ratio [11]: 4.96

SMILES: COc1ccc(/C=C2\Nc3ccccc3C2=O)cc1O
fold induction at 48 h, 7.5 µM (CYP1A1 [10]): 1.38
IC50 [1]: > 25 µM
Ratio [11]: 4.21

SMILES: COc1ccc(/C=C2/C(=O)Nc3ccccc32)cc1O
fold induction at 48 h, 0.5 µM (CYP1A1 [12]): 2.66
IC50 [1]: 11.9 µM
Ratio [13]: 3.13

SMILES: COc1cccc(/C=C2/C(=O)Nc3ccc(Cl)cc32)c1
fold induction at 48 h, 2.5 µM (CYP1A1 [6]): 1.32
IC50 [1]: 17.5 µM
Ratio [7]: 4.34

Now from value to compound, other results behind:

Ratio [4]: 4.03
fold induction at 48 h, 1 µM (CYP1A1 [5]): 2.48
SMILES: COc1ccccc1/C=C1/C(=O)Nc2ccccc21
IC50 [1]: > 25 µM

Ratio [4]: 4.04
fold induction at 48 h, 1 µM (CYP1A1 [5]): 1.08
SMILES: Cc1cccc(/C=C2/C(=O)Nc3ccccc32)c1
IC50 [1]: > 25 µM

fold induction at 48 h, 20 µM (CYP1A1 [8]): 1.64
Ratio [9]: 5.69
SMILES: O=C1Nc2ccccc2/C1=C\c1ccc(F)cc1
IC50 [1]: > 25 µM

fold induction at 48 h, 7.5 µM (CYP1A1 [10]): 1.07
Ratio [11]: 3.05
SMILES: Cc1ccc(/C=C2/C(=O)Nc3ccccc32)cc1
IC50 [1]: > 25 µM

Ratio [2]: 6.8
fold induction at 48 h, 5 µM (CYP1A1 [3]): 1.26
SMILES: O=C1Nc2ccccc2/C1=C\c1ccccc1F
IC50 [1]: > 25 µM

Ratio [4]: 3.21
fold induction at 48 h, 1 µM (CYP1A1 [5]): 1.25
SMILES: COc1cccc(/C=C2/C(=O)Nc3cc(F)ccc32)c1
IC50 [1]: 9.8 µM

Ratio [4]: 5.09
fold induction at 48 h, 1 µM (CYP1A1 [5]): 2.33
SMILES: COc1ccc(/C=C2/C(=O)Nc3cc(Cl)ccc32)cc1O
IC50 [1]: > 25 µM

fold induction at 48 h, 0.5 µM (CYP1A1 [12]): 1.21
Ratio [13]: 4.47
SMILES: O=C1Nc2ccccc2/C1=C\c1cccc(Cl)c1
IC50 [1]: 5.9 µM
